{
  "source": "paper PMC4681692",
  "about": "(Child's nervous system : ChNS : official journal of the …, 2015)",
  "key": {"amyloid peptide levels": {"system": "amyloid peptide levels", "conditions": "animal models; cited from earlier work"}, "NOTCH pathway genes": {"system": "NOTCH pathway genes", "conditions": "healthy adults, once weekly dosing; cited from earlier work"}, "[1]": {"conditions": "children, 3-days-on/4-days-off schedule; cited from earlier work"}, "[2]": {"conditions": "cited from earlier work; for t1/2: adults"}, "[3]": {"system": "children with recurrent CNS tumors", "conditions": "3-days-on/4-days-off schedule; cited from earlier work"}, "recurrent CNS tumors [4]": {"system": "recurrent CNS tumors", "conditions": "children, 3-days-on/4-days-off schedule; cited from earlier work"}, "[5]": {"system": "children with recurrent central nervous system (CNS) malignancies", "conditions": "in vivo"}, "NOTCH": {"system": "NOTCH", "conditions": "adults, weekly administration; cited from earlier work"}, "[6]": {"system": "refractory adult solid tumors", "conditions": "cited from earlier work"}, "[7]": {"system": "NOTCH1 cleavage (NICD1) in PBMCs", "test": "NICD1 expression in PBMCs by Western blot", "format": "in vivo, human", "conditions": "for patients with NICD1 expression decreased from baseline: PBMCs"}, "recurrent CNS tumors [8]": {"system": "recurrent CNS tumors", "test": "Tumor response in phase I trial of weekly MK-0752", "format": "in vivo, human", "how_it_was_run": "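The oral test compound was given once weekly at 1,000 or 1,400 mg/m2 in 28-day courses, using a rolling-6 design. Disease was assessed at baseline, after course 2 and after every other course thereafter. Patients got up to 6 courses unless disease progressed, and those with stable disease after 6 courses could receive up to 13 more.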"}, "[9]": {"test": "Plasma pharmacokinetics of weekly MK-0752, dose 1 course 1", "format": "in vivo", "conditions": "human, oral, both dose levels", "how_it_was_run": "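Children with recurrent CNS tumours took oral test compound capsules once weekly at 1,000 or 1,400 mg/m2, in 28-day courses. Heparinised blood was drawn before dose 1 of course 1 and at 1, 2, 3, 6, 8 (±2), 24 (±4) and 48 h after it. Plasma drug was measured by validated LC-MS/MS and analysed non-compartmentally. β came from the last two measurable points, and t1/2 = ln(2)/β.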"}, "advanced breast cancer": {"system": "advanced breast cancer", "conditions": "with docetaxel, MK-0752 days 1-3, of 30 evaluable patients; cited from earlier work"}, "[10]": {"system": "platinum-resistant ovarian carcinoma xenograft model", "conditions": "cited from earlier work"}, "glioblastoma cell lines": {"system": "glioblastoma cell lines", "conditions": "combination with Akt inhibitor MK-2206, compared to monotherapy; cited from earlier work"}},
  "note": "Read-outs that look alike come from different tables or passages of the source.",
  "data": [
    {"smiles": "O=C(O)CC[C@H]1CC[C@@](c2cc(F)ccc2F)(S(=O)(=O)c2ccc(Cl)cc2)CC1", "note": "[MK-0752]", "values": [
      {"measurement": "blood-brain barrier penetration", "setting": "amyloid peptide levels", "value": "penetrate the blood-brain barrier"},
      {"measurement": "reduction of amyloid peptide levels", "setting": "amyloid peptide levels", "value": 50, "unit": "%"},
      {"measurement": "duration of decreased expression of NOTCH pathway genes", "setting": "NOTCH pathway genes", "value": "at least 96 hours"},
      {"measurement": "t1/2", "setting": "[1]", "value": 11.4, "unit": "h"},
      {"measurement": "Cmax", "setting": "[2]; adults receiving 1,800 mg (~1,040 mg/m^2) weekly", "value": 84.2, "unit": "µg/mL"},
      {"measurement": "t1/2", "setting": "[2]; weekly 1,800 mg (~1,040 mg/m^2)", "value": 13.8, "unit": "h"},
      {"measurement": "t1/2", "setting": "[2]; weekly 2,400 mg (~1,400 mg/m^2)", "value": 16.2, "unit": "h"},
      {"measurement": "dose-limiting toxicity preventing dose escalation beyond 260 mg/m^2", "setting": "[3]", "value": "dose-limiting elevations of AST and ALT"},
      {"measurement": "well-tolerated dose", "setting": "[3]", "value": 260, "unit": "mg/m^2"},
      {"measurement": "evaluable patients with prolonged SD (3 and 4 cycles)", "setting": "recurrent CNS tumors [4]", "value": "2 of 17"},
      {"measurement": "ALT increase", "setting": "[5]; human", "value": 2},
      {"measurement": "AST increase", "setting": "[5]; human", "value": 2},
      {"measurement": "Allergic rhinitis", "setting": "[5]; human", "value": 1},
      {"measurement": "Anorexia", "setting": "[5]; human", "value": 1},
      {"measurement": "Diarrhea", "setting": "[5]; human", "value": 4},
      {"measurement": "Dizziness", "setting": "[5]; human", "value": 1},
      {"measurement": "Dry skin", "setting": "[5]; human", "value": 1},
      {"measurement": "Fatigue", "setting": "[5]; human", "value": 1},
      {"measurement": "Hyperglycemia", "setting": "[5]; human", "value": 1},
      {"measurement": "Hypermagnesemia", "setting": "[5]; human", "value": 1},
      {"measurement": "Hypoalbuminemia", "setting": "[5]; human", "value": 2},
      {"measurement": "Hypokalemia", "setting": "[5]; human", "value": 1},
      {"measurement": "Hypomagenesemia", "setting": "[5]; human", "value": 2},
      {"measurement": "Hypophosphatemia", "setting": "[5]; human", "value": 2},
      {"measurement": "Hypotension", "setting": "[5]; human", "value": 1},
      {"measurement": "Increased Hemoglobin", "setting": "[5]; human", "value": 1},
      {"measurement": "Leukopenia", "setting": "[5]; human", "value": 2},
      {"measurement": "Nausea", "setting": "[5]; human", "value": 1},
      {"measurement": "Vomiting", "setting": "[5]; human", "value": 2},
      {"measurement": "grade 4 toxicities", "setting": "[5]; human", "value": "no grade 4 toxicities"},
      {"measurement": "Non-dose-limiting grade 3 toxicities", "setting": "[5]", "value": "lymphopenia, neutropenia, and anemia"},
      {"measurement": "dose-limiting diarrhea and GI toxicity", "setting": "[5]", "value": "not observed"},
      {"measurement": "dose achieving target inhibition", "setting": "NOTCH", "value": "3,200 mg"},
      {"measurement": "duration of CR", "setting": "[6]; one adult patient with anaplastic astrocytoma, 1,800 mg once weekly", "value": "> 1", "unit": "year"},
      {"measurement": "duration of SD", "setting": "[6]; one adult patient with glioblastoma multiforme, 4,200 mg once weekly", "value": "> 1", "unit": "year"},
      {"measurement": "change in NICD expression in PBMCs", "setting": "[7]; 24 hours after the higher dose (1,400 mg)", "value": "dose-dependent decrease"},
      {"measurement": "patients with NICD1 expression decreased from baseline", "setting": "[7]; 24 hours post MK-0752, 1,000 and 1,400 mg/m^2", "value": "6 of 7"},
      {"measurement": "patients with NICD1 expression decreased from baseline", "setting": "[7]; 24 hours post MK-0752, treated at 1,400 mg/m^2 (n=3)", "value": "all three"},
      {"measurement": "patients with prolonged SD (6 and 10 cycles)", "setting": "recurrent CNS tumors [8]; all evaluable patients, weekly schedule", "value": "2 of 9"},
      {"measurement": "objective responses", "setting": "recurrent CNS tumors [8]; weekly 1,000 and 1,400 mg/m^2", "value": "No objective responses"},
      {"measurement": "half-life", "setting": "[9]; median t1/2, all 10 patients", "value": 21.7, "unit": "h"},
      {"measurement": "half-life", "setting": "[9]; t1/2 (range), all 10 patients", "value": "9.8 to 42.2", "unit": "h"},
      {"measurement": "patients with PR", "setting": "advanced breast cancer", "value": 9},
      {"measurement": "patients with SD", "setting": "advanced breast cancer", "value": 11}
    ]},
    {"smiles": "O=S1(=O)N[C@@]2(CN1CC(F)(F)F)[C@@H]1CC[C@H]2Cc2ccc(/C=C/CN3CCC(C(F)(F)F)CC3)cc2C1", "note": "[MRK003]", "values": [
      {"measurement": "combination effect with paclitaxel", "setting": "[10]", "value": "synergy"},
      {"measurement": "effect of combination on migratory and invasive potential of glioblastoma", "setting": "glioblastoma cell lines", "value": "synergistic inhibition"}
    ]}
  ]
}
